In ChEMBL document CHEMBL1152647, “Hybrid pharmacophore design and synthesis of isatin-benzothiazole analogs for their anti-breast cancer activity” (Bioorg Med Chem, 2009):
The source made the active and inactive calls. No cut-off for these calls is given here.

How the values were obtained:
[1] = tested on: MDA-MB-231; experiment: Cytotoxicity against human MDA-MB-231 cells after 48 hrs by SRB assay; assay type: functional; conditions: MDA-MB-231, 48 h
How it was run: (§1)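 Cancer lines grown in RPMI 1640 with 10% FBS and 2 mM L-glutamine; 184B5 and MCF10A grown in supplemented mammary epithelial basal medium. 5000–10,000 cells/well seeded, 24 h at 37 °C and 5% CO₂. Seven serially diluted concentrations added, final DMSO ≤0.1%, 48 h exposure. Fixed with 10% TCA (final) at 4 °C, stained with 0.4% SRB, solubilized in 10 mM Tris, A515–564. Growth % = (Ti−Tz)/(C−Tz)×100; GI50 from sigmoidal variable-slope fit; triplicates, ≥2 independent experiments.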

[2] = tested on: MDA-MB-468; experiment: Cytotoxicity against human MDA-MB-468 cells after 48 hrs by SRB assay; assay type: functional; conditions: MDA-MB-468, 48 h; how it was run: as §1
[3] = tested on: MCF7; experiment: Cytotoxicity against human MCF7 cells after 48 hrs by SRB assay; assay type: functional; conditions: MCF7, 48 h; how it was run: as §1
[4] = Cytotoxicity against human 184B5 cells after 48 hrs by SRB assay; assay type: cell-based; how it was run: as §1
[5] = Cytotoxicity against human MCF10A cells after 48 hrs by SRB assay; assay type: cell-based, MCF-10A; how it was run: as §1
[6] = tested on: MCF7; experiment: Cell cycle arrest in human MCF7 cells assessed as accumulation at G2/M phase at 20 uM after 24 hrs by flow cytometry (Rvb=12%); assay type: functional
How it was run: (§2)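 MCF7 or MCF10A cells treated with compound at 20 or 40 µM for 24 h, with DMSO-treated negative control. 2.0 × 10⁶ cells pelleted and fixed in ice-cold 70% ethanol (30 min to overnight, −20 °C), then washed in PBS. Stained 30 min at 37 °C with 100 µg/mL PI, 100 µg/mL RNase A, 0.3% NP-40 and 0.1% sodium citrate. DNA content read by flow cytometry; G0/G1, S and G2/M fractions taken from DNA histograms.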

[7] = tested on: MCF7; experiment: Cell cycle arrest in human MCF7 cells assessed as accumulation at S phase at 20 uM after 24 hrs by flow cytometry (Rvb=17%); assay type: functional; how it was run: as §2
[8] = tested on: MCF-10A; experiment: Cell cycle arrest in human MCF10A cells assessed as accumulation at G2/M phase at 20 uM after 24 hrs by flow cytometry; assay type: functional, cell-based; how it was run: as §2
[9] = tested on: MCF-10A; experiment: Cell cycle arrest in human MCF10A cells assessed as accumulation at S phase at 20 uM after 24 hrs by flow cytometry; assay type: functional, cell-based; how it was run: as §2
[10] = tested on: MCF7; experiment: Cell cycle arrest in human MCF7 cells assessed as accumulation at G2/M phase at 40 uM after 24 hrs by flow cytometry; assay type: functional, cell-based; how it was run: as §2
[11] = tested on: MDA-MB-231; experiment: Selectivity ratio of GI50 for human MCF10A cells to GI50 for human MDA-MB-231 cells
How it was run: (§3)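 Ratio of non-cancer to cancer GI50, each from 48 h SRB growth assays (seven concentrations, sigmoidal variable-slope fit, triplicates in ≥2 independent experiments).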

[12] = tested on: MDA-MB-468; experiment: Selectivity ratio of GI50 for human 184B5 cells to GI50 for human MDA-MB-468 cells; how it was run: as §3

CCN(CC)CN1C(=O)/C(=N\c2nc3ccc(C)cc3s2)c2ccccc21
GI50 [1]: 32.7 µM | GI50 [2]: 63.5 µM | GI50 [3]: 74.8 µM | GI50 at 48 h [4]: 27.5 µM | GI50 at 48 h [5]: 20.4 µM

Cc1ccc2nc(/N=C3\C(=O)N(CN4CCCCC4)c4ccccc43)sc2c1
GI50 [1]: 34.5 µM | GI50 [2]: 65.6 µM | GI50 [3]: 37.8 µM | GI50 at 48 h [4]: 34.9 µM | GI50 at 48 h [5]: 38.9 µM

Cc1ccc2nc(/N=C3\C(=O)N(CN4CCCCC4)c4cccc(Br)c43)sc2c1
GI50 [1]: 38.2 µM | GI50 [2]: 24 µM | GI50 [3]: 39.1 µM | GI50 at 48 h [4]: 85.2 µM | GI50 at 48 h [5]: 18.4 µM

Cc1ccc2nc(/N=C3\C(=O)N(CN4CCOCC4)c4ccccc43)sc2c1
GI50 [1]: 19.8 µM | GI50 [2]: 17.6 µM | GI50 [3]: 14.6 µM | GI50 at 48 h [4]: 30.6 µM | GI50 at 48 h [5]: 38.5 µM | Activity [6]: inactive | Activity [7]: inactive | Activity [8]: inactive | Activity [9]: inactive | Activity [10]: Active

O=C1C(=O)N(CN2CCOCC2)c2cccc(Br)c21
GI50 [1]: 29.7 µM | GI50 [2]: 54 µM | GI50 [3]: 65.6 µM | GI50 at 48 h [4]: 79.5 µM | GI50 at 48 h [5]: 82.3 µM

O=C1C(=O)N(CN2CCOCC2)c2cccc(Cl)c21
GI50 [1]: 61.5 µM | GI50 [2]: 61.5 µM | GI50 [3]: 29.2 µM | GI50 at 48 h [4]: 79.8 µM | GI50 at 48 h [5]: 78.5 µM

Cc1ccc2nc(/N=C3\C(=O)N(CN4CCCCC4)c4cccc(Cl)c43)sc2c1
GI50 [1]: 55.8 µM | GI50 [2]: 19.8 µM | GI50 [3]: 30.9 µM | GI50 at 48 h [4]: 82.3 µM | GI50 at 48 h [5]: 30.2 µM

CCN(CC)CN1C(=O)C(=O)c2c(Cl)cccc21
GI50 [1]: 44.5 µM | GI50 [2]: 28.3 µM | GI50 [3]: 34 µM | GI50 at 48 h [4]: 22.5 µM | GI50 at 48 h [5]: 35 µM

O=C1C(=O)N(CN(c2ccccc2)c2ccccc2)c2cccc(Br)c21
GI50 [1]: 51.1 µM | GI50 [2]: 63.2 µM | GI50 [3]: 110 µM | GI50 at 48 h [4]: 98.5 µM | GI50 at 48 h [5]: 85.8 µM

CCN(CC)CCCC(C)Nc1ccnc2cc(Cl)ccc12 (stereo not drawn) [CHLOROQUINE]
GI50 at 48 h [4]: 76.1 µM | GI50 at 48 h [5]: 81.3 µM

Cc1ccc2nc(/N=C3\C(=O)N(CN(c4ccccc4)c4ccccc4)c4cccc(Cl)c43)sc2c1
GI50 [1]: 54 µM | GI50 [2]: 85 µM | GI50 [3]: 24.3 µM | GI50 at 48 h [4]: 67.8 µM | GI50 at 48 h [5]: 70 µM

O=C1C(=O)N(CN2CCCCC2)c2cccc(Cl)c21
GI50 [1]: 26.5 µM | GI50 [2]: 82.8 µM | GI50 [3]: 51.2 µM | GI50 at 48 h [4]: 93.7 µM | GI50 at 48 h [5]: 70.7 µM

CCN(CC)CN1C(=O)C(=O)c2ccccc21
GI50 [1]: 60.6 µM | GI50 [2]: 35.9 µM | GI50 [3]: 44.1 µM | GI50 at 48 h [4]: 41.7 µM | GI50 at 48 h [5]: 73.6 µM

O=C1C(=O)N(CN2CCCCC2)c2cccc(Br)c21
GI50 [1]: 30.2 µM | GI50 [2]: 35.3 µM | GI50 [3]: 31.4 µM | GI50 at 48 h [4]: 85.2 µM | GI50 at 48 h [5]: 66.9 µM

O=C1C(=O)N(CN2CCOCC2)c2ccccc21
GI50 [1]: 57.6 µM | GI50 [2]: 28.2 µM | GI50 [3]: 52.3 µM | GI50 at 48 h [4]: 78.7 µM | GI50 at 48 h [5]: 72.1 µM

Cc1ccc2nc(/N=C3\C(=O)N(CN(c4ccccc4)c4ccccc4)c4cccc(Br)c43)sc2c1
GI50 [1]: 75.1 µM | GI50 [2]: 82.3 µM | GI50 [3]: 30.2 µM | GI50 at 48 h [4]: 70.2 µM | GI50 at 48 h [5]: 67.9 µM

CCN(CC)CN1C(=O)/C(=N\c2nc3ccc(C)cc3s2)c2c(Br)cccc21
GI50 [1]: 28.7 µM | GI50 [2]: 43.1 µM | GI50 [3]: 30.2 µM | GI50 at 48 h [4]: 34.3 µM | GI50 at 48 h [5]: 16.1 µM

Cc1ccc2nc(/N=C3\C(=O)N(CN4CCOCC4)c4cccc(Cl)c43)sc2c1
GI50 [1]: 37.1 µM | GI50 [2]: 24 µM | GI50 [3]: 21.5 µM | GI50 at 48 h [4]: 63.5 µM | GI50 at 48 h [5]: 62.3 µM

CN(C)CN1C(=O)C(=O)c2ccccc21
GI50 [1]: 65.6 µM | GI50 [2]: 50.1 µM | GI50 [3]: 40.5 µM | GI50 at 48 h [4]: 73.7 µM | GI50 at 48 h [5]: 150 µM

O=C1C(=O)N(CN2CCCCC2)c2ccccc21
GI50 [1]: 38 µM | GI50 [2]: 24.1 µM | GI50 [3]: 41.2 µM | GI50 at 48 h [4]: 68 µM | GI50 at 48 h [5]: 41.8 µM

Cc1ccc2nc(/N=C3\C(=O)N(CN(C)C)c4cccc(Br)c43)sc2c1
GI50 [1]: 49 µM | GI50 [2]: 27.4 µM | GI50 [3]: 17.9 µM | GI50 at 48 h [4]: 74.8 µM | GI50 at 48 h [5]: 21.8 µM

Cc1ccc2nc(/N=C3\C(=O)N(CN4CCOCC4)c4cccc(Br)c43)sc2c1
GI50 [1]: 94.6 µM | GI50 [2]: 24.8 µM | GI50 [3]: 12 µM | GI50 at 48 h [4]: 29.9 µM | GI50 at 48 h [5]: 33.2 µM

Cc1ccc2nc(/N=C3\C(=O)N(CN(C)C)c4ccccc43)sc2c1
GI50 [1]: 19.2 µM | GI50 [2]: 35.5 µM | GI50 [3]: 29.2 µM | GI50 at 48 h [4]: 15.6 µM | GI50 at 48 h [5]: 13.4 µM

CCN(CC)CN1C(=O)/C(=N\c2nc3ccc(C)cc3s2)c2c(Cl)cccc21
GI50 [1]: 20.4 µM | GI50 [2]: 27.3 µM | GI50 [3]: 19.2 µM | GI50 at 48 h [4]: 87.8 µM | GI50 at 48 h [5]: 43.9 µM

CN(C)CN1C(=O)C(=O)c2c(Cl)cccc21
GI50 [1]: 138 µM | GI50 [2]: 107 µM | GI50 [3]: 87.8 µM | GI50 at 48 h [4]: 130 µM | GI50 at 48 h [5]: 82.3 µM

Cc1ccc2nc(/N=C3\C(=O)N(CN(C)C)c4cccc(Cl)c43)sc2c1
GI50 [1]: 10.9 µM | GI50 [2]: 28.1 µM | GI50 [3]: 20.7 µM | GI50 at 48 h [4]: 5.77 µM | GI50 at 48 h [5]: 7.02 µM

O=C1C(=O)N(CN(c2ccccc2)c2ccccc2)c2cccc(Cl)c21
GI50 [1]: 31.4 µM | GI50 [2]: 14.3 µM | GI50 [3]: 29.7 µM | GI50 at 48 h [4]: 96.8 µM | GI50 at 48 h [5]: 77.2 µM

CN(C)CN1C(=O)C(=O)c2c(Br)cccc21
GI50 [1]: 93.7 µM | GI50 [2]: 49 µM | GI50 [3]: 57.6 µM | GI50 at 48 h [4]: 77.9 µM | GI50 at 48 h [5]: 67.8 µM

Cc1ccc2nc(/N=C3\C(=O)N(CN(c4ccccc4)c4ccccc4)c4ccccc43)sc2c1
GI50 [1]: 34.1 µM | GI50 [2]: 17.7 µM | GI50 [3]: 39.1 µM | GI50 at 48 h [4]: 27.2 µM | GI50 at 48 h [5]: 34 µM

O=C1C(=O)N(CN(c2ccccc2)c2ccccc2)c2ccccc21
GI50 [1]: 24.8 µM | GI50 [2]: 21.5 µM | GI50 [3]: 23.7 µM | GI50 at 48 h [4]: 33.7 µM | GI50 at 48 h [5]: 73 µM

CCN(CC)CN1C(=O)C(=O)c2c(Br)cccc21
GI50 [1]: 20.2 µM | GI50 [2]: 11.7 µM | GI50 [3]: 20.2 µM | GI50 at 48 h [4]: 172 µM | GI50 at 48 h [5]: 113 µM | RatioGI50 [11]: 5.6 | RatioGI50 [12]: 14.7 | Activity [6]: 38% | Activity [7]: 8% | Activity [8]: inactive | Activity [9]: inactive
